{
  "source": "ChEMBL document CHEMBL4819027",
  "about": "“Design, synthesis and biological evaluation of novel 2-(4-(1H-indazol-6-yl)-1H-pyrazol-1-yl)acetamide derivatives as potent VEGFR-2 inhibitors” (Eur J Med Chem, 2021)",
  "key": {"HGC-27 [1]": {"system": "HGC-27", "assay": "Downregulation of MMP-9 protein expression in human HGC-27 cells incubated for 24 hrs by immunoblot analysis", "assay_type": "functional, cell-based", "outline": "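HGC-27 cells (1.0 × 10⁶ per 60 mm dish) were treated 24 h with 0.1% DMSO or compound (0.1, 0.5, 1 μM). Cells were lysed in RIPA with PMSF and phosphatase inhibitor, and protein measured by BCA. Lysates were run on 8–12% SDS-PAGE, transferred to nitrocellulose and probed with primary antibodies overnight at 4 °C, then HRP secondary. Bands were detected by ECL and densitometry; at least triplicate.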"}, "HGC-27 [2]": {"system": "HGC-27", "assay": "Induction of apoptosis in human HGC-27 cells assessed as late apoptotic cells level at 0.1 uM incubated for 24 hrs by propidium iode and annexin V-FITC staining based flow cytometry (reference value: 0.86%)", "assay_type": "functional", "outline": "(§1)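 HGC-27 cells (1.0 × 10⁶ per 60 mm dish) were treated 24 h with 0.1% DMSO or compound (0.1, 0.5, 1 μM). Cells were stained with Annexin V-FITC in HEPES/NaCl/CaCl₂ binding buffer (pH 7.4) for 15 min at room temperature, then with PI for 10 min. About 10 000 events were acquired by flow cytometry to give viable, early apoptotic, late apoptotic and necrotic fractions.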"}, "HGC-27 [3]": {"system": "HGC-27", "assay": "Antiinvasive activity against human HGC-27 cells assessed as reduction in cell invasion measured after 24 hrs by transwell invasion assay", "assay_type": "functional, cell-based", "outline": "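Transwell inserts (12 μm pore) were precoated with Matrigel. HGC-27 cells at 5 × 10⁵ cells/mL were placed in the upper well in serum-free medium with compound (0.1, 0.5, 1 μM). The lower chamber held RPMI-1640 with 10% FBS. After 24 h at 37 °C, invaded cells were methanol-fixed and stained with 0.1% crystal violet. Cells were counted in three random fields; three independent experiments, mean ± SD.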"}, "HGC-27 [4]": {"system": "HGC-27", "assay": "Inhibition of cell migration at human HGC-27 cells in 0.1 to 1 uM measured up to 24 hrs by microscopic based wound healing assay", "assay_type": "functional", "details": "dose 0.1-1 µM, time hrs <=24, TDE = time-dependent effect", "outline": "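HGC-27 grown to 80–90% confluence in 6-well plates, serum-starved 12 h, scratched with 200 µL tip (~1 mm lane). Washed, then given complete medium alone or with compound (0.1, 0.5, 1 µM) or sorafenib positive control. Imaged by inverted microscope at 0, 6 and 24 h; relative scratch closure quantified; mean ± SD, three independent experiments.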"}, "HGC-27 [5]": {"system": "HGC-27", "assay": "Induction of apoptosis in human HGC-27 cells assessed as total apoptotic cells level at 0.1 uM incubated for 24 hrs by propidium iode and annexin V-FITC staining based flow cytometry", "assay_type": "functional", "outline": "as §1"}, "HGC-27 [6]": {"system": "HGC-27", "assay": "Inhibition of colony formation in human HGC-27 cells after 12 days by crystal violet staining based assay", "assay_type": "functional, cell-based", "details": "dose 0.1-1 µM, time 12.0 day", "outline": "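HGC-27 cells (500/well, 6-well plates) attached 24 h at 37 °C, then kept 12 days in medium with compound (0.1, 0.5, 1 µM), 0.1% DMSO vehicle or 5 µM sorafenib. Washed with cold PBS, methanol-fixed, stained 0.1% crystal violet 30 min; colonies >50 cells photographed and counted.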"}, "[7]": {"target": "T1, Vascular endothelial growth factor receptor 2 (Homo sapiens, UniProt P35968)", "T1 sequence (P35968 whole entry)": "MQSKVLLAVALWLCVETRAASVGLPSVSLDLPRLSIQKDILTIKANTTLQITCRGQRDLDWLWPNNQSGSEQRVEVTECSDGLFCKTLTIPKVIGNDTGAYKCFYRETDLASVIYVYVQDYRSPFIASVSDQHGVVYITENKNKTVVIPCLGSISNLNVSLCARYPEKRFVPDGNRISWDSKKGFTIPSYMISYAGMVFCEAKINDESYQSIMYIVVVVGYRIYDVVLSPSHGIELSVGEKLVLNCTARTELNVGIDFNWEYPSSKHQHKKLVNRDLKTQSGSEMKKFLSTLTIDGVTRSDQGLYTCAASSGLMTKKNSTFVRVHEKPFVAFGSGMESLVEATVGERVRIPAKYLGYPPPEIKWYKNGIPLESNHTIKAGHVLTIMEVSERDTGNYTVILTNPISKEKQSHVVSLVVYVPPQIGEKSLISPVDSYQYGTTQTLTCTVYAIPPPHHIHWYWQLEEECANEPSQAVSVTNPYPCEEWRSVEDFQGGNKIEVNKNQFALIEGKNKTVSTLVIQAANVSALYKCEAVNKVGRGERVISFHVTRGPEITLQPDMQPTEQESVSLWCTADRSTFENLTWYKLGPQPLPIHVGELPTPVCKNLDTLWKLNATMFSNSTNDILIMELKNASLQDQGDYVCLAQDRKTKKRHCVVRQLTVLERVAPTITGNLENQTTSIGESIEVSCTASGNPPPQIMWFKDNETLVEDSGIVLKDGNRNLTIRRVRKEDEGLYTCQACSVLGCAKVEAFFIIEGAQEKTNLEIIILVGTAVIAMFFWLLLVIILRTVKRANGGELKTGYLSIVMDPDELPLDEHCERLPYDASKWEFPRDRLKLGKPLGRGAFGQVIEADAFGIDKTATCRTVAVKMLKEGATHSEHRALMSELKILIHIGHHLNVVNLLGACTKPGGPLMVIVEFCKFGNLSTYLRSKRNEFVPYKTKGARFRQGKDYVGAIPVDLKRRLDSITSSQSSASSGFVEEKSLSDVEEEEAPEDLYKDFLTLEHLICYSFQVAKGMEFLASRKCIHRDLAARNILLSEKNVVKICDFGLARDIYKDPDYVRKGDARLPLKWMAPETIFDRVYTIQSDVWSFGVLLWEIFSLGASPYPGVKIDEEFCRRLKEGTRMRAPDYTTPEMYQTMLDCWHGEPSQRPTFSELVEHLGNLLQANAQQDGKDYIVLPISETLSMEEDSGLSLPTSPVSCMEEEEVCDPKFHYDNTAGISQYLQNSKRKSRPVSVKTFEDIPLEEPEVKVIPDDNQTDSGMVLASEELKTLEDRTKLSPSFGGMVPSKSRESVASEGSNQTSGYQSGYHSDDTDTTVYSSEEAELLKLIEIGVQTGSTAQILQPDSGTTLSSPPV", "assay": "Inhibition of VEGFR2-mediated angiogenesis in HUVEC cells assessed as reduction of phosphorylation of VEGFR-2 after 24 hrs by Westernblot analysis relative to control", "assay_type": "cell-based", "details": "dose 1-10 µM", "outline": "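HUVECs seeded at 1.0×10^6 cells/dish in ECM with 1% ECGS, 10% FBS; treated 24 h with test compound (1, 5, 10 µM), 0.1% DMSO vehicle or 10 µM sorafenib. Lysed in RIPA with PMSF and phosphatase inhibitor; 8–12% SDS-PAGE, nitrocellulose, milk block, CST primaries overnight 4 °C, HRP secondaries, ECL; p-VEGFR-2 (Tyr1175) densitometry; at least triplicate.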"}, "HGC-27 [8]": {"system": "HGC-27", "assay": "Induction of apoptosis in human HGC-27 cells assessed as early apoptotic cells level incubated for 24 hrs by propidium iode and annexin V-FITC staining based flow cytometry", "assay_type": "functional, cell-based", "details": "dose 0.1-1 µM", "outline": "as §1"}, "HGC-27 [9]": {"system": "HGC-27", "assay": "Antimigratory activity against human HGC-27 cells assessed as number of migration cells at 0.1 uM measured after 24 hrs by transwell migration assay (reference value: 320)", "assay_type": "functional"}, "HUVEC [10]": {"system": "HUVEC", "assay": "Antiangiogenic activity against HUVEC cells assessed as reduction in VEGF-induced total branching points at 1 to 10 uM incubated for 12 hrs by matrigel-based assay", "assay_type": "functional, cell-based", "details": "Homo sapiens, dose 1-10 µM", "outline": "(§2)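 HUVECs at 4 × 10⁵ cells/mL seeded on Matrigel that had been polymerized 1 h at 37 °C. Cells were stimulated with 20 ng/mL VEGF and treated with compound (1, 2.5, 5 and 10 μM) or 0.1% DMSO vehicle for 12 h at 37 °C. Tubes were imaged by inverted microscopy. Tube length, surface area and branch points were quantified as pixel area.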"}, "[11]": {"target": "T1, Vascular endothelial growth factor receptor 2", "assay": "Inhibition of VEGFR2 in human HGC-27 cells assessed as downregulation of Akt phosphorylation at […] at 0.1 to 1 uM after 24 hrs by Westernblot analysis", "assay_type": "cell-based", "details": "dose 0.1-1 µM", "outline": "(§3)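 HGC-27 cells (1.0 × 10⁶ per 60 mm dish) were treated 24 h with 0.1% DMSO or compound (0.1, 0.5, 1 μM). RIPA lysates with phosphatase inhibitor were quantified by BCA and resolved on 8–12% SDS-PAGE onto nitrocellulose. Blots were probed for p-VEGFR-2 (Tyr1175), p-PI3K (Tyr607), p-AKT (Thr308) and p-mTOR (Ser2448), with ECL detection and densitometry; mean ± SEM.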"}, "HGC-27 [12]": {"system": "HGC-27", "assay": "Induction of apoptosis in human HGC-27 cells assessed as total apoptotic cells level at 1 uM incubated for 24 hrs by propidium iode and annexin V-FITC staining based flow cytometry", "assay_type": "functional", "outline": "as §1"}, "HUVEC [13]": {"system": "HUVEC", "assay": "Cytotoxicity against human HUVEC cells assessed as inhibition of cell growth incubated for 72 hrs by MTT assay", "assay_type": "cell-based", "outline": "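Log-phase cells were seeded at 5 × 10³ per well and attached 24 h. HT-29 and GES-1 were grown in DMEM-based medium, A549/HepG2/HGC-27 in RPMI-1640, HUVEC in ECM with ECGS; all media had 10% FBS. Cells were exposed to graded compound concentrations for 72 h at 37 °C. MTT (5 mg/mL stock) was added for 4 h, formazan dissolved in DMSO, and A490 read. IC50 was obtained by nonlinear sigmoidal regression; mean ± S.E. of three experiments.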"}, "[14]": {"target": "T1, Vascular endothelial growth factor receptor 2", "assay": "Inhibition of VEGFR2 in human HGC-27 cells assessed as downregulation of PI3K phosphorylation at Tyr607 at 0.1 to 1 uM after 24 hrs by Westernblot analysis", "assay_type": "cell-based", "details": "dose 0.1-1 µM", "outline": "as §3"}, "HUVEC [15]": {"system": "HUVEC", "assay": "Antiangiogenic activity against HUVEC cells assessed as reduction in VEGF-induced tube formation tube formation incubated for 12 hrs by matrigel-based assay", "assay_type": "functional, cell-based", "details": "Homo sapiens", "outline": "as §2"}, "HGC-27 [16]": {"system": "HGC-27", "assay": "Antimigratory activity against human HGC-27 cells assessed as relative closure of scratches at 0.5 uM measured after 24 hrs by scratch wound healing assay relative to control", "assay_type": "functional", "outline": "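HGC-27 monolayers at 80–90% confluence were serum-starved 12 h, then scratched to give 1 mm lanes. After a PBS wash, cells received complete medium with or without compound (0.1, 0.5, 1 μM). Wounds were imaged at 0, 6 and 24 h. Relative scratch closure was quantified against untreated control; mean ± SD of three experiments.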"}},
  "note": "Active and inactive are the calls of the source. The calls are words filed in the database; no cut-off is given here.",
  "data": [
    {"smiles": "CC(=O)Nc1n[nH]c2cc(-c3cnn(CC(=O)Nc4ccc(C)c(C(F)(F)F)c4)c3)ccc12", "values": [
      {"measurement": "inhibition", "setting": "HGC-27 [1]", "value": "Dose-Dependent Effect"},
      {"measurement": "Activity", "setting": "HGC-27 [2]", "value": 2.67, "unit": "%"},
      {"measurement": "inhibition", "setting": "HGC-27 [3]", "value": "Dose-Dependent Effect"},
      {"measurement": "inhibition", "setting": "HGC-27 [4]", "value": "Tde"},
      {"measurement": "Activity", "setting": "HGC-27 [5]", "value": 7.42, "unit": "%"},
      {"measurement": "inhibition", "setting": "HGC-27 [6]", "value": "Dose-Dependent Effect"},
      {"measurement": "inhibition", "setting": "[7]", "value": "Dose-Dependent Effect"},
      {"measurement": "Activity", "setting": "HGC-27 [8]", "value": "Dose-Dependent Effect"},
      {"measurement": "Activity", "setting": "HGC-27 [9]", "value": 212},
      {"measurement": "Activity", "setting": "HUVEC [10]", "value": "Active"},
      {"measurement": "inhibition", "setting": "[11]", "value": "Active"},
      {"measurement": "Activity", "setting": "HGC-27 [12]", "value": 28.8, "unit": "%"},
      {"measurement": "IC50", "setting": "HUVEC [13]", "value": 7.15, "unit": "µM"},
      {"measurement": "inhibition", "setting": "[14]", "value": "Active"},
      {"measurement": "inhibition", "setting": "HUVEC [15]", "value": "Dose-Dependent Effect"},
      {"measurement": "inhibition at 0.5 µM", "setting": "HGC-27 [16]", "value": 28, "unit": "%"}
    ]}
  ]
}
